Columns and labels:
DX3puro [αvβ6(−)] cells = assay: Cell binding and internalization, DX3puro cells; assay type: cell-based; details: 60 min; n = 4
Method in brief: (§1)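 Tubes were pretreated with non-fat milk (0.5 % w/v in PBS). DX3puro cells were kept in DMEM with puromycin (2 μg/ml); BxPC-3 cells were kept in RPMI. Both media had 10 % heat-inactivated FBS and 1 % PSG, at 37 °C and 5 % CO2. Integrin expression was checked by flow cytometry beforehand. Radiotracer binding and internalization ran 60 min (n = 4) and are reported as fraction of total radioactivity.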

BxPC-3 [αvβ6(+)] cells = assay: Cell binding and internalization, BxPC-3 cells; assay type: cell-based; details: 60 min; n = 4; mean ± SD
Method in brief: as §1

[1] = Serum stability, mouse serum; assay type: in vitro ADME
Method in brief: (§2)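 Formulated radiotracer (12.5–25 μl, 2–6 MBq) was added to 0.5 ml of either human or mouse serum and incubated at 37 °C in a sealed tube. At each time point an aliquot was withdrawn and serum proteins were precipitated. The supernatant was analysed by HPLC for intact radiotracer.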

[2] = Serum stability, human serum; assay type: in vitro ADME
Method in brief: as §2

[3] = PET imaging, radioactivity remaining in the body; assay type: in vivo, mouse; details: 4 h p.i., i.v., PET imaging studies, tumor-bearing mice, n = 4; mean ± SD
Method in brief: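 Mice bearing xenografts (paired DX3puroβ6/DX3puro or BxPC-3) received 5–7 MBq radiotracer i.v. via tail vein, with mass held at 0.175 nmol (7 nmol/kg for a 25-g mouse). Two mice per scan lay prone under 1.5–2.0 % isoflurane (n = 4/radiotracer). Static PET scans: 15 min at 1, 2, 4 h and 30 min at 6 h p.i., plus CT. Body-retained radioactivity was decay corrected.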

[4] = Biodistribution in mice bearing paired DX3puroβ6/DX3puro xenograft tumors; assay type: in vivo; details: female, athymic nude, mouse, iv, 0.175 nmol per injection, total radioactivity; for tissue uptake at 1 h: 1 h p.i.
Method in brief: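 Female athymic nude mice carried 3 × 10^6 DX3puro and 3 × 10^6 DX3puroβ6 cells s.c. in DMEM on opposite flanks; studies began at ~0.5 cm tumor diameter. Radiotracer at 1.5–3.3 MBq/animal was given i.v. via tail vein under isoflurane, with mass held at 0.175 nmol by adding nonradioactive peptide. Tissues were taken at 1, 2, 4 or 2, 4, 6 h p.i. (n = 3–4), rinsed and γ-counted; results are decay-corrected % ID/g.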

For `CC(C)C[C@H](NC(=O)[C@H](CC(=O)O)NC(=O)CNC(=O)[C@H](CCCNC(=N)N)NC(=O)[C@H](CC(C)C)NC(=O)[C@H](CC(N)=O)NC(=O)[C@@H]1CCCN1C(=O)[C@@H](NC(=O)[C@H](C)NC(=O)[C@H](CC(N)=O)NC(=O)CCOCCOCCOCCOCCOCCOCCOCCOCCOCCOCCOCCOCCOCCOCCOCCOCCOCCOCCOCCOCCOCCOCCOCCOCCOCCOCCOCCOCCNC(=O)CN1CCN(CC(=O)O)CCN(CC(=O)O)CC1)C(C)C)C(=O)N[C@@H](CCC(N)=O)C(=O)N[C@H](C(=O)N[C@@H](CC(C)C)C(=O)N[C@@H](C)C(=O)N[C@@H](CCC(N)=O)C(=O)N[C@@H](CCCNC(=N)N)C(=O)N[C@H](C(=O)N[C@@H](C)C(=O)N[C@@H](CCCNC(=N)N)C(=O)N[C@H](C(=O)NCCOCCOCCOCCOCCOCCOCCOCCOCCOCCOCCOCCOCCOCCOCCOCCOCCOCCOCCOCCOCCOCCOCCOCCOCCOCCOCCOCCOCCC(N)=O)[C@@H](C)O)C(C)C)C(C)C` [[^18F]AlF 1, [^18F]AlF NOTA-αvβ6-BP], the “binding to DX3puro cells (of total radioactivity)” value (DX3puro [αvβ6(−)] cells) was at most 1.2%, the “internalization into DX3puro cells (of total radioactivity)” value (DX3puro [αvβ6(−)] cells) was at most 0.5% and the “binding to BxPC-3 cells (of total radioactivity)” value (BxPC-3 [αvβ6(+)] cells) was 45.1 ± 0.7%. The “internalization into BxPC-3 cells (of total radioactivity)” value (BxPC-3 [αvβ6(+)] cells) was 31.5 ± 1.3%, the remaining at 2 h [1] was 67% and the remaining at 2 h [2] was at least 97%. The “injected radioactivity remaining in the body (decay corrected)” value [3] was 21.7 ± 3.4%, the tissue uptake ([4]; DX3puro tumor, uptake in DX3puro tumor, all time points (1, 2, 4 h p.i.)) was at most 0.3 %ID/g and the tissue uptake at 1 h ([4]; DX3puroβ6 tumor, uptake in DX3puroβ6 tumor, n = 3–4, mean ± SD) was 2.2 ± 0.5 %ID/g. For the same compound, the tissue uptake at 4 h ([4]; DX3puroβ6 tumor, uptake in DX3puroβ6 tumor, 4 h p.i., n = 3–4, mean ± SD) was 3 ± 0.7 %ID/g and the tissue uptake at 1 h ([4]; blood, blood radioactivity, DX3puroβ6/DX3puro model) was at most 0.1 %ID/g.

— PMC7647958 (Molecular imaging and biology, 2020)
